Broadly, the EC50 is the concentration giving half of the maximal effect. What is called CC50 is the concentration giving 50% cytotoxicity. High values mean lower toxicity to the cells, low ones greater toxicity to the cells. For orientation: Kd means the free concentration of one partner at which half of the binding sites on the other are occupied at equilibrium, for simple one-to-one binding. A higher Kd goes with lower affinity.

The subject of series [1] is Hepatitis C virus. In words: Antiviral activity against Hepatitis C virus genotype 1b Con1 infected in human Huh-luc/neo-ET replicon cells assessed as reduction of replicon luciferase signal after 72 hrs by luciferase reporter assay. It is filed as functional, organism-based, Hepacivirus hominis. The method in brief:
(§1)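 Replicon cells grown without G418, seeded at 5 × 10^3 per well, treated next day in duplicate with serial dilutions (DMSO control) at 37°C for 72 h. After a PBS wash, cells lysed in ice-cold passive lysis reagent and firefly luciferase RLU read as percent of compound-free control. EC50 by nonlinear regression of the dose-effect curve.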
In general terms: Replicon systems follow genome replication, usually without infectious particles.

Series [2] concerns Human immunodeficiency virus 1. In words: Antiviral activity against Human immunodeficiency virus 1 3B virus infected in human MT2 cells assessed as inhibition of virus-induced cytopathic effect by colorimetry. It is filed as functional, organism-based. Put shortly: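 MT-2 cells, 1 × 10^3 per well in triplicate, infected with HIV-1 IIIB at 0.1 TCID50/cell and cultured with compounds. Viral CPE quantified by MTT colorimetry after 5 days to estimate EC50.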
Background: Cytopathic effects are the visible damage that an infection or toxin causes in cultured cells.

A further series relates to MT2. In words: Cytotoxicity against human MT2 cells after 5 days by colorimetry. The class given is cell-based. Particulars: MT2, 120 h. The method in brief: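 Uninfected MT-2 cells coincubated with compounds for 5 days. Cytotoxicity by colorimetric quantitation.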
A short description of series [3]: Cytotoxicity against human HuH7 cells by luminescence based cell viability assay. Further details: species or system Huh-7. The method in brief:
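Exponentially growing Huh-7 cells seeded at 1 × 10^4 per well and incubated with compounds for 3 days. Viability read by CellTiter-Glo luminescence, used for dark compounds that interfere with methylene blue absorbance at 595 nm. CC50 derived.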

In series [4] the test system is Hepatitis C virus. The series can be described thus: Antiviral activity against Hepatitis C virus genotype 1b Con1 infected in human Huh-luc/neo-ET replicon cells assessed as reduction of replicon luciferase signal after 72 hrs by luciferase reporter assay in presence of 5% fetal bovine serum. It is filed as functional, organism-based, Hepacivirus hominis. The method in brief:
(§2)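 Huh-luc/neo-ET cells without G418, incubated with serially diluted compounds in medium containing 5%, 10%, 20% or 40% (vol/vol) FBS. Firefly luciferase read after 72 h. EC50 from dose-effect curves. The 0% value is a theoretical EC50 extrapolated from the plot of EC50 versus serum level. Means ± SD of three independent experiments.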

The test system of series [5] is Hepatitis C virus. In words: Antiviral activity against Hepatitis C virus genotype 1b Con1 infected in human Huh-luc/neo-ET replicon cells assessed as reduction of replicon luciferase signal after 72 hrs by luciferase reporter assay in presence of 10% fetal bovine serum. It is filed as functional, organism-based, Hepacivirus hominis. Put shortly:
as §2

The test system of series [6] is Hepatitis C virus. In words: Antiviral activity against Hepatitis C virus genotype 1b Con1 infected in human Huh-luc/neo-ET replicon cells assessed as reduction of replicon luciferase signal after 72 hrs by luciferase reporter assay in presence of 20% fetal bovine serum. It is filed as functional, organism-based, Hepacivirus hominis. The method in brief:
as §2

Series [7] has as its system Hepatitis C virus. In words: Antiviral activity against Hepatitis C virus genotype 1b Con1 infected in human Huh-luc/neo-ET replicon cells assessed as reduction of replicon luciferase signal after 72 hrs by luciferase reporter assay in presence of 40% fetal bovine serum. The class given is functional, organism-based, Hepacivirus hominis. Put shortly: as §2
Series [8] deals with Hepatitis C virus. In words: Antiviral activity against Hepatitis C virus genotype 1b Con1 infected in human Huh-luc/neo-ET replicon cells assessed as inhibition of virus-induced cytopathic effect after 24 hrs by luciferase reporter assay. The class given is functional, organism-based, Hepacivirus hominis. The method in brief: (§3)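 Huh-luc/neo-ET cells seeded at 1 × 10^5 per well and treated with DMSO or serially diluted compound up to 250 nM. Harvested at 24 or 48 h. Luciferase run in triplicate and RLU normalized to total protein (Bradford), expressed as percent of mock control. Three independent repeats averaged.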

Series [9] deals with Hepatitis C virus. The series can be described thus: Antiviral activity against Hepatitis C virus genotype 1b Con1 infected in human Huh-luc/neo-ET replicon cells assessed as inhibition of virus-induced cytopathic effect after 48 hrs by luciferase reporter assay. It is filed as functional, organism-based, Hepacivirus hominis. Put shortly:
as §3

For series [10], the system named is Hepatitis C virus. In words: Antiviral activity against Hepatitis C virus genotype 1b Con1 infected in human Huh-luc/neo-ET replicon cells assessed as reduction of virus-induced cytopathic effect after 72 hrs by luciferase reporter assay. It is filed as functional, organism-based, Hepacivirus hominis. Put shortly:
as §1

Series [11] relates to Hepatitis C virus. The series can be described thus: Antiviral activity against Hepatitis C virus genotype 1b Con1 infected in human Huh-luc/neo-ET replicon cells assessed as reduction in viral RNA level after 24 hrs by RT-PCR. It is filed as functional, organism-based, Hepacivirus hominis. Put shortly: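 Cells seeded at 1 × 10^5 per well and treated with DMSO or compound up to 250 nM for 24, 48 or 72 h. Total RNA diluted to 50 ng/μl. Replicon RNA (5′ UTR) measured in triplicate by one-step qRT-PCR, normalized to β-actin mRNA, and expressed as percent of mock control. Three independent repeats.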

The test system of series [12] is Hepatitis C virus. In words: Antiviral activity against blasticidin resistant Hepatitis C virus genotype 1b Con1 replicon infected in human HuH7 cells assessed as reduction in viral RNA level by RT-PCR. It is filed as functional, organism-based, Hepacivirus hominis. Particulars: Con1, Huh-7.
The target in another series is Cytochrome c (Homo sapiens, UniProt P99999). In words: Binding affinity to Cytochrome C.
The test system of series [13] is Hepatitis C virus. The series can be described thus: Antiviral activity against Hepatitis C virus genotype 1b Con1 infected in human Huh-luc/neo-ET replicon cells assessed as viral replicon survival dosed at 50 nM incubated for 12 days followed by compound removal and reintroduction of 250 ug/ml G418 measured after 12 days post compound withdrawal. The class given is functional, Hepacivirus hominis. The method in brief:
(§4)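 Huh-luc/neo-ET cells were seeded at 2 × 10^5 per well and kept without G418 for 12 days with DMSO or up to 1 μM drug. Cells were split every 3 days, with medium and drug renewed. Drug was then removed and 250 μg/ml G418 added for 12 more days, sampling at confluence. HCV 5′UTR RNA was measured by one-step qRT-PCR, normalised to β-actin and expressed relative to mock. Viability was read by CellTiter-Glo as % of mock.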

Series [14] concerns Hepatitis C virus. In words: Antiviral activity against Hepatitis C virus genotype 1b Con1 infected in human Huh-luc/neo-ET replicon cells assessed as viral replicon survival dosed at 100 nM incubated for 12 days followed by compound removal and reintroduction of 250 ug/ml G418 measured after 12 days post compound withdrawal. It is filed as functional, Hepacivirus hominis. Put shortly:
as §4

Series [15] concerns Hepatitis C virus. In words: Antiviral activity against Hepatitis C virus genotype 1b Con1 infected in human Huh-luc/neo-ET replicon cells assessed as inhibition of viral rebound dosed at 300 nM incubated for 12 days followed by compound removal and reintroduction of 250 ug/ml G418 measured after 9 days post compound withdrawal. The following applies: Hepacivirus hominis. It is filed as functional, organism-based. Put shortly:
as §4

The test system of series [16] is Hepatitis C virus. In words: Antiviral activity against Hepatitis C virus genotype 1b Con1 infected in human Huh-luc/neo-ET replicon cells assessed as viral replicon survival dosed at 300 nM incubated for 9 days followed by compound removal and reintroduction of 250 ug/ml G418 measured after 15 days post compound withdrawal. It is filed as functional, Hepacivirus hominis. The method in brief: (§5)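 In a separate run, Huh-luc/neo-ET replicon cells were treated for 9 days without G418. Drug was then withdrawn and cells were kept for a 15-day rebound period under G418 selection. Surviving cells were scored as the fraction of the population that outlasted selection.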

In series [17] the test system is Hepatitis C virus. The series can be described thus: Antiviral activity against Hepatitis C virus genotype 1b Con1 infected in human Huh-luc/neo-ET replicon cells assessed as inhibition of viral rebound dosed at 1 uM incubated for 9 days followed by compound removal and reintroduction of 250 ug/ml G418 measured after 15 days post compound withdrawal. The class given is functional, organism-based. The following applies: Hepacivirus hominis. Put shortly: as §5

The test system of series [18] is Hepatitis C virus. The series can be described thus: Antiviral activity against Hepatitis C virus genotype 1b Con1 infected in human Huh-luc/neo-ET replicon cells assessed as inhibition of viral RNA level dosed at >300 nM incubated for 12 days measured after 12 days of exposure relative to untreated control.

Activity calls are given as the source filed them. The calls are words filed in the database; no cut-off is given here. Some results are limits rather than exact numbers.

Sequence of Cytochrome c (P99999 whole entry): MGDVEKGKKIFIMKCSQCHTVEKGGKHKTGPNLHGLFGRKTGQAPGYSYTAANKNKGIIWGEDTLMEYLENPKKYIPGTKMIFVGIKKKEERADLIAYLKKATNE

Turning to `O=C(O)c1cc(C(=O)O)cc(-c2ccc(-c3c4nc(c(-c5ccc(-c6cc(C(=O)O)cc(C(=O)O)c6)cc5)c5ccc([nH]5)c(-c5ccc(-c6cc(C(=O)O)cc(C(=O)O)c6)cc5)c5ccc([nH]5)c(-c5ccc(-c6cc(C(=O)O)cc(C(=O)O)c6)cc5)c5nc3C=C5)C=C4)cc2)c1`, the EC50 in the series with Hepatitis C virus [1] amounted to 24 nM; in [2], 3670 nM; in the series on Hepatitis C virus [4], 13 nM; in the series with Hepatitis C virus [5], 24 nM; in the series on Hepatitis C virus [6], 39 nM; in the series on Hepatitis C virus [7], 69 nM. In addition, the EC50 was 57.8 nM with Hepatitis C virus [8]; 19.2 nM in the series on Hepatitis C virus [9]; 17.6 nM with Hepatitis C virus [10]; 67.8 nM in the series with Hepatitis C virus [11]; 14 nM with Hepatitis C virus [12]. Also, the figures for the CC50 (with MT2; in series [3]) were 18000 nM and more than 50000 nM, respectively. The inhibition result with Hepatitis C virus [8] (Hepacivirus hominis), with Hepatitis C virus [9] (Hepacivirus hominis), in the series on Hepatitis C virus [10] (Hepacivirus hominis) and with Hepatitis C virus [11] (Hepacivirus hominis) was “Dose-dependent effect” each time. On Cytochrome c, this compound gave a Kd of 1500 nM. The Survival in the series with Hepatitis C virus [13] turned out to be 13.1%; with Hepatitis C virus [14], 0.007%; with Hepatitis C virus [16], 0.4%. The inhibition result in the series on Hepatitis C virus [15] and in the series on Hepatitis C virus [17] was “Active” throughout. Besides, the “fold change (FC)” value in the series on Hepatitis C virus [18] was found to be 4.5.

Values taken from ChEMBL document CHEMBL1212775, “A novel class of meso-tetrakis-porphyrin derivatives exhibits potent activities against hepatitis C virus genotype 1b replicons in vitro” (Antimicrob Agents Chemother, 2010).
